From ChEMBL document CHEMBL1121973, “Synthesis and comparison of some cardiovascular properties of the stereoisomers of labetalol” (1982)
Active and inactive are the calls of the source. The rule behind the calls is not given here.

Columns and labels:
Rattus norvegicus [1] = assay: Change in blood-pressure was determined after 1 hr administration of (10 mg/kg/po) in conscious, spontaneously hypertensive rats(SHR); assay type: functional
Procedure, shortened: (§1)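 Conscious spontaneously hypertensive rats (n = 4 per group) were dosed orally at 10 mg/kg as HCl salts, with placebo as a control group. Blood pressure was measured directly, and heart rate was also recorded. Changes from pre-dose values were read at 1, 2, 3 and 4 h and reported as means ± SEM. Analysis used ANOVA with Duncan's multiple range statistic.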

Rattus norvegicus [2] = assay: Antihypertensive activity was determined by Heart rate(beats/min) measurement before dosing in conscious, spontaneously hypertensive rats; assay type: functional
Procedure, shortened: (§2)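 Blood pressure (mmHg) and heart rate (beats/min) were measured directly in conscious spontaneously hypertensive rats before oral dosing. Groups had n = 4, and values are means ± SEM.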

Rattus norvegicus [3] = assay: Change in Heart rate(beats/min) was determined after 4 hr of (10 mg/kg p.o.) administration in conscious, spontaneously hypertensive rats; assay type: functional; procedure, shortened: as §1
[4] = target: T1, Adrenergic receptor alpha (Rattus norvegicus) (UniProt P15823+P23944+P43140+P22086+P19328+P22909)
[5] = target: Beta-1 adrenergic receptor (Rattus norvegicus) (UniProt P18090); assay: Antagonistic activity was determined for 50% inhibition of tachycardia response in anesthetized, normotensive rat at a dose range of 0.3-3 mg/kg(iv); assay type: functional, organism-based
Procedure, shortened: (§3)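 Anesthetized normotensive rats received the test agent iv as HCl salts in three cumulative doses. The tachycardic response to (±)-isoproterenol (0.1 mg/kg iv) was measured. ID50 is the iv dose giving 50% inhibition of that response, reported as mean ± SEM. Analysis used analysis of variance with Duncan's multiple range statistic.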

[6] = target: Beta-1 adrenergic receptor (Rattus norvegicus) (UniProt P18090); assay: Potency to block Beta-1 adrenergic receptor relative to labetolol
Procedure, shortened: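 Rats, iv dosing as HCl salts in three cumulative doses. Antagonism of the tachycardic response to (±)-isoproterenol (0.1 mg/kg iv) was measured. ID50 is the dose giving 50% inhibition of that response (mean ± SEM), with 3-8 animals per compound. Statistics used analysis of variance with Duncan's multiple range test.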

Rattus norvegicus [7] = assay: Change in blood-pressure was determined after 2 hr administration of (10 mg/kg/po) in conscious, spontaneously hypertensive rats(SHR); assay type: functional; procedure, shortened: as §1
Rattus norvegicus [8] = assay: Change in Heart rate(beats/min) was determined after 2 hr of (10 mg/kg p.o.) administration in conscious, spontaneously hypertensive rats; assay type: functional; procedure, shortened: as §1
Rattus norvegicus [9] = assay: Change in blood-pressure was determined after 3h administration of (10 mg/kg/po) in conscious, spontaneously hypertensive rats(SHR); assay type: functional; procedure, shortened: as §1
Rattus norvegicus [10] = assay: Decrease in blood pressure(mm/Hg) was determined after administration of (10 mg/kg/po); assay type: functional
Procedure, shortened: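 Conscious spontaneously hypertensive rats, n = 4 per group, placebo control. Single oral dose of 10 mg/kg as HCl salt. Blood pressure and heart rate were measured directly before dosing and at 1, 2, 3 and 4 h after. Change from predose is given as mean ± SEM. Statistics used analysis of variance with Duncan's multiple range test.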

Rattus norvegicus [11] = assay: Change in Heart rate(beats/min) was determined after 3h of (10 mg/kg p.o.) administration in conscious, spontaneously hypertensive rats; assay type: functional; procedure, shortened: as §1
Rattus norvegicus [12] = assay: Change in Heart rate(beats/min) was determined after 1 hr of (10 mg/kg p.o.) administration in conscious, spontaneously hypertensive rats; assay type: functional; procedure, shortened: as §1
Rattus norvegicus [13] = assay: Antihypertensive activity was determined before dosing in conscious, spontaneously hypertensive rats(SHR); assay type: functional; procedure, shortened: as §2
Rattus norvegicus [14] = assay: Change in blood-pressure was determined after 4 hr administration of (10 mg/kg/po) in conscious, spontaneously hypertensive rats(SHR); assay type: functional; procedure, shortened: as §1
[15] = system: Adrenergic receptor alpha (Rattus norvegicus); assay: Relative alpha-adrenergic blocking potency was determined after administration of intravenously
Rattus norvegicus [16] = assay: Antihypertensive activity was determined before dosing in conscious, spontaneously hypertensive rats(SHR); 12/~1; assay type: functional
[17] = target: T1, Adrenergic receptor alpha (Rattus norvegicus); remark: listed apart in the source
[18] = target: Beta-1 adrenergic receptor (Rattus norvegicus) (UniProt P18090); assay: Antagonistic activity was determined for 50% inhibition of tachycardia response in anesthetized, normotensive rat at a dose range of 0.3-3 mg/kg(iv); Inactive; assay type: functional, organism-based; procedure, shortened: as §3
Rattus norvegicus [19] = assay: Change in blood-pressure was determined after 4 hr administration of(10 mg/kg/po) in conscious, spontaneously hypertensive rats(SHR); assay type: functional; procedure, shortened: as §1
Rattus norvegicus [20] = assay: Change in blood-pressure was determined after 1 hr administration of(10 mg/kg/po) in conscious, spontaneously hypertensive rats(SHR); assay type: functional; procedure, shortened: as §1
Rattus norvegicus [21] = assay: Change in blood-pressure was determined after 2 hr administration of(10 mg/kg/po) in conscious, spontaneously hypertensive rats(SHR); assay type: functional; procedure, shortened: as §1
Rattus norvegicus [22] = organism: Rattus norvegicus; assay: Potency (vasodilation) relative to labetolol; assay type: functional
[23] = target: T1, Adrenergic receptor alpha (Rattus norvegicus); remark: listed apart in the source
[24] = Ratio of Relative potency of beta1/alpha bock values; assay type: functional
[25] = target: Beta-1 adrenergic receptor (Rattus norvegicus) (UniProt P18090); assay: Antagonistic activity was determined for 50% inhibition of tachycardia response in anesthetized, normotensive rat at a dose range of 0.03-0.3 mg/kg(iv); assay type: functional, organism-based; procedure, shortened: as §3
Rattus norvegicus [26] = assay: Decrease in blood pressure(mm/Hg) was determined after administration of (10 mg/kg/po); 30-32/>4; assay type: functional
Rattus norvegicus [27] = assay: Change in blood-pressure was determined after 3h administration of(10 mg/kg/po) in conscious, spontaneously hypertensive rats(SHR); assay type: functional; procedure, shortened: as §1
[28] = Ratio of Relative potency of beta1/alpha bock values; 26-39
[29] = target: Beta-1 adrenergic receptor (Rattus norvegicus) (UniProt P18090); assay: Antagonistic activity was determined for 50% inhibition of tachycardia response in anesthetized, normotensive rat at a dose range of 0.1-1(iv); assay type: functional, organism-based; procedure, shortened: as §3

Chain of Beta-1 adrenergic receptor (Rattus norvegicus) (P18090 whole entry, looked up): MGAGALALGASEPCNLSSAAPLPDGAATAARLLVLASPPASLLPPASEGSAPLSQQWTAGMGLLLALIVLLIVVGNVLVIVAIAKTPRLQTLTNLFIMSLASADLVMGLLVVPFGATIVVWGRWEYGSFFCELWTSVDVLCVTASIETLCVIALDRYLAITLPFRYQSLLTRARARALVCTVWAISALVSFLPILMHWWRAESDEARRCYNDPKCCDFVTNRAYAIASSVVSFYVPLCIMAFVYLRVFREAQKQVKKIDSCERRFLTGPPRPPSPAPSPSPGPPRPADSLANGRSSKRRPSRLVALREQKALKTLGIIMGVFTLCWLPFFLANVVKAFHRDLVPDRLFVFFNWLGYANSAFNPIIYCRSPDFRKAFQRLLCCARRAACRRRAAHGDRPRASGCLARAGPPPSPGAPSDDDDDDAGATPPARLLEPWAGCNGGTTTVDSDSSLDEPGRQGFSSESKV

Row | Compound | ID50 [5] [mg/kg] | Relative potency [6] | ID50 [17] [mg/kg] | Change in BP (Rattus norvegicus [1]) [mmHg] | Heart rate (Rattus norvegicus [2]) [beats min-1] | Heart rate (Rattus norvegicus [3]) [beats min-1] | Change in BP (Rattus norvegicus [7]) [mmHg] | Heart rate (Rattus norvegicus [8]) [beats min-1] | Change in BP (Rattus norvegicus [9]) [mmHg] | Decrease in blood pressure (Rattus norvegicus [10]) | Heart rate (Rattus norvegicus [11]) [beats min-1] | Heart rate (Rattus norvegicus [12]) [beats min-1] | BP (Rattus norvegicus [13]) [mmHg] | Change in BP (Rattus norvegicus [14]) [mmHg] | Relative potency (Rattus norvegicus [22]) | Decrease in blood pressure (Rattus norvegicus [26]) | other results
1 | C[C@@H](CCc1ccccc1)NC[C@H](O)c1ccc(O)c(C(N)=O)c1.Cl | 4.1 | < 0.06 | – | -5 | 362 | 6 | -2 | 5 | 6 | 0 | -8 | 7 | 164 | 8 | – | – | ID50 [4]: inactive
2 | C[C@H](CCc1ccccc1)NC[C@@H](O)c1ccc(O)c(C(N)=O)c1.Cl | 5 | – | 1.3 | -12 | 359 | -39 | -5 | -16 | -4 | – | -34 | -9 | 158 | -3 | – | – | Relative potency [15]: 5.1; Decreace in BP (Rattus norvegicus [16]): 12 mmHg

The next lines start with results.

Row | ID50 [5] [mg/kg] | Relative potency [6] | ID50 [17] [mg/kg] | Compound | Change in BP (Rattus norvegicus [1]) [mmHg] | Heart rate (Rattus norvegicus [2]) [beats min-1] | Heart rate (Rattus norvegicus [3]) [beats min-1] | Change in BP (Rattus norvegicus [7]) [mmHg] | Heart rate (Rattus norvegicus [8]) [beats min-1] | Change in BP (Rattus norvegicus [9]) [mmHg] | Decrease in blood pressure (Rattus norvegicus [10]) | Heart rate (Rattus norvegicus [11]) [beats min-1] | Heart rate (Rattus norvegicus [12]) [beats min-1] | BP (Rattus norvegicus [13]) [mmHg] | Change in BP (Rattus norvegicus [14]) [mmHg] | Relative potency (Rattus norvegicus [22]) | Decrease in blood pressure (Rattus norvegicus [26]) | other results
3 | – | 0 | 4.8 | C[C@@H](CCc1ccccc1)NC[C@@H](O)c1ccc(O)c(C(N)=O)c1.Cl | 4 | 356 | -7 | 10 | 1 | 11 | 0 | -4 | 8 | 159 | 8 | – | – | ID50 [18]: inactive
4 | – | 3.5 | – | C[C@H](CCc1ccccc1)NC[C@H](O)c1ccc(O)c(C(N)=O)c1.Cl [DILEVALOL HYDROCHLORIDE] | – | 378 | -45 | – | -41 | – | – | -55 | -47 | 160 | – | 7 | >30 | Change in BP (Rattus norvegicus [19]): -27 mmHg; Change in BP (Rattus norvegicus [20]): -26 mmHg; Change in BP (Rattus norvegicus [21]): -26 mmHg; ID50 [23]: 35 mg/kg; Ratio [24]: > 500; ID50 [25]: 0.07 mg/kg; Change in BP (Rattus norvegicus [27]): -29 mmHg
5 | – | 1 | 7.1 | CC(CCc1ccccc1)NCC(O)c1ccc(O)c(C(N)=O)c1 (centres undefined) [LABETALOL] | -29 | 362 | -23 | -22 | -18 | -20 | – | -27 | -13 | 160 | -20 | 1 | >30 | Ratio [28]: 26; ID50 [29]: 0.25 mg/kg
